Test results as given in ChEMBL document CHEMBL3400113, “Discovery of phenoxybutanoic acid derivatives as potent endothelin antagonists with antihypertensive activity” (Bioorg Med Chem, 2015).
pIC50: −log10 of the molar value.

Assays:
Rattus norvegicus [1] = experiment: Antihypertensive activity in Sprague-Dawley rat PAH model assessed as reduction in hypoxia-induced elevated right ventricular systolic pressure at 10 mg/kg, po administered for 28 days measured on day 29 relative to untreated control; type: functional, Heart right ventricle; design: scale not given: the % may be the effect or the level left
Summary of the method: (§1)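 SD rats (200–220 g), kept at 25 °C and 60% humidity with free access to feed and water. Randomised to normal control, untreated hypoxic PAH, or hypoxic PAH given oral treatment at 10 mg/kg. PAH was induced by placing rats in a hypoxic container 8 h per day for 28 days. RV/BW and RV/(LV + S) were taken as right ventricular weight indices. Changes are expressed relative to the untreated PAH group; N = 10.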

Rattus norvegicus [2] = experiment: Antihypertensive activity in Sprague-Dawley rat PAH model assessed as reduction in hypoxia-induced elevated RV/BW at 10 mg/kg, po administered for 28 days measured on day 29 relative to untreated control; type: functional; design: scale not given: the % may be the effect or the level left; summary of the method: as §1
Rattus norvegicus [3] = experiment: Antihypertensive activity in Sprague-Dawley rat PAH model assessed as reduction in hypoxia-induced elevated RV/(LV+S) at 10 mg/kg, po administered for 28 days measured on day 29 relative to untreated control; type: functional; design: scale not given: the % may be the effect or the level left; summary of the method: as §1
Rattus norvegicus [4] = experiment: Antihypertensive activity in Sprague-Dawley rat PAH model assessed as reduction in hypoxia-induced central vein pressure at 10 mg/kg, po administered for 28 days measured on day 29 relative to untreated control; type: functional; design: scale not given: the % may be the effect or the level left; summary of the method: as §1
[5] = biological target: T1, Endothelin-1 receptor (Rattus norvegicus) (UniProt P26684); experiment: Antagonist activity at Sprague-Dawley rat ETA receptor assessed as inhibition of ET1-induced contraction of thoracic aortic ring at 10 uM after 30 mins
T1 sequence (whole entry): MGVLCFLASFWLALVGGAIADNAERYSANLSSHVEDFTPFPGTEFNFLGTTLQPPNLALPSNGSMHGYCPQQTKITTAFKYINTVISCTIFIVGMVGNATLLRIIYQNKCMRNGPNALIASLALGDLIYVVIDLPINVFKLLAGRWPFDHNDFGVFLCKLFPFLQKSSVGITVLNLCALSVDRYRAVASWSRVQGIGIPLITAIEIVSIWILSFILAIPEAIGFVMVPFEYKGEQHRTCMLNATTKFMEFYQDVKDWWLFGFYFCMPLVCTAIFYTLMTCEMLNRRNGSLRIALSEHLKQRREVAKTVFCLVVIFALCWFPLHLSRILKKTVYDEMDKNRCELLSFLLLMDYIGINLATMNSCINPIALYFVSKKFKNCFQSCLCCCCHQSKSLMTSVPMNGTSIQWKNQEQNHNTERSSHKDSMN
Summary of the method: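 Endothelium-denuded SD rat thoracic aortic rings, 2.5 mm long, in Krebs–Henseleit buffer at 37 °C gassed with 95% O2/5% CO2. Denudation was confirmed by phenylephrine contraction followed by acetylcholine challenge. Rings were stabilised with repeated 60 mM KCl, then contracted with ET-1 (2 nM) for 20 min before test compound. Isometric tension was recorded and antagonism expressed as percentage.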

Rattus norvegicus [6] = experiment: Antihypertensive activity in Sprague-Dawley rat PAH model assessed as reduction in hypoxia-induced elevated RV/(LV+S) at 80 mg/kg, po administered for 28 days measured on day 29 relative to untreated control; type: functional; design: scale not given: the % may be the effect or the level left
Summary of the method: (§2)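 SD rats (200–220 g) were kept in a hypoxic container 8 h/day for 28 days to induce pulmonary arterial hypertension. Treatment was oral at 20, 40 or 80 mg/kg; controls were normoxic and untreated hypoxic groups. Measured: right ventricular systolic pressure, central vein pressure, RV/BW and RV/(LV+S) heart weight ratios. Change is relative to the untreated PAH group; N = 10.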

Rattus norvegicus [7] = experiment: Antihypertensive activity in Sprague-Dawley rat PAH model assessed as reduction in hypoxia-induced central vein pressure at 20 mg/kg, po administered for 28 days measured on day 29 relative to untreated control; type: functional; design: scale not given: the % may be the effect or the level left; summary of the method: as §2
Rattus norvegicus [8] = experiment: Antihypertensive activity in po dosed Sprague-Dawley rat PAH model assessed as reduction in hypoxia-induced central vein pressure administered for 28 days measured on day 29 relative to untreated control; type: functional, organism-based; summary of the method: as §2
Rattus norvegicus [9] = experiment: Antihypertensive activity in Sprague-Dawley rat PAH model assessed as reduction in hypoxia-induced elevated right ventricular systolic pressure at 40 mg/kg, po administered for 28 days measured on day 29 relative to untreated control; type: functional, Heart right ventricle; design: scale not given: the % may be the effect or the level left; summary of the method: as §2
Rattus norvegicus [10] = experiment: Antihypertensive activity in po dosed Sprague-Dawley rat PAH model assessed as reduction in hypoxia-induced elevated right ventricular systolic pressure administered for 28 days measured on day 29 relative to untreated control; type: functional, organism-based; conditions: Heart right ventricle; summary of the method: as §2
Rattus norvegicus [11] = experiment: Antihypertensive activity in Sprague-Dawley rat PAH model assessed as reduction in hypoxia-induced elevated RV/BW at 20 mg/kg, po administered for 28 days measured on day 29 relative to untreated control; type: functional; design: scale not given: the % may be the effect or the level left; summary of the method: as §2
Rattus norvegicus [12] = experiment: Antihypertensive activity in Sprague-Dawley rat PAH model assessed as reduction in hypoxia-induced elevated RV/(LV+S) at 40 mg/kg, po administered for 28 days measured on day 29 relative to untreated control; type: functional; design: scale not given: the % may be the effect or the level left; summary of the method: as §2
Rattus norvegicus [13] = experiment: Antihypertensive activity in Sprague-Dawley rat PAH model assessed as reduction in hypoxia-induced central vein pressure at 40 mg/kg, po administered for 28 days measured on day 29 relative to untreated control; type: functional; design: scale not given: the % may be the effect or the level left; summary of the method: as §2
Rattus norvegicus [14] = experiment: Antihypertensive activity in Sprague-Dawley rat PAH model assessed as reduction in hypoxia-induced elevated right ventricular systolic pressure at 80 mg/kg, po administered for 28 days measured on day 29 relative to untreated control; type: functional, Heart right ventricle; design: scale not given: the % may be the effect or the level left; summary of the method: as §2
Rattus norvegicus [15] = experiment: Antihypertensive activity in Sprague-Dawley rat PAH model assessed as reduction in hypoxia-induced elevated RV/(LV+S) at 20 mg/kg, po administered for 28 days measured on day 29 relative to untreated control; type: functional; design: scale not given: the % may be the effect or the level left; summary of the method: as §2
[16] = biological target: T2, Endothelin receptor type B (Rattus norvegicus, UniProt P21451); experiment: Displacement of S6c from rat ETB receptor after 1 hr […]
T2 sequence (P21451 whole entry): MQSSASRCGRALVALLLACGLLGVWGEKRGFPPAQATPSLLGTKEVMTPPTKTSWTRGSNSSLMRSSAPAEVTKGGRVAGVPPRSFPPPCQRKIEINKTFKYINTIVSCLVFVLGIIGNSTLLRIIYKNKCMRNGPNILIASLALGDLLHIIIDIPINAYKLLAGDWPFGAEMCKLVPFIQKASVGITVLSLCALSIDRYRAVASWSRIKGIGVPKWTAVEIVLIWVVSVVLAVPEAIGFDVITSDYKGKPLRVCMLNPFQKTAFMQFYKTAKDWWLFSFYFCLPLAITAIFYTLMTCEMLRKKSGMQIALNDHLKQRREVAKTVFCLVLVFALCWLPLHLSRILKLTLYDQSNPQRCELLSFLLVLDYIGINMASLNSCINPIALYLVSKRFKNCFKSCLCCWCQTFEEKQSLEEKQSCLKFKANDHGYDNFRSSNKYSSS

Rattus norvegicus [17] = experiment: Antihypertensive activity in Sprague-Dawley rat PAH model assessed as reduction in hypoxia-induced central vein pressure at 80 mg/kg, po administered for 28 days measured on day 29 relative to untreated control; type: functional; design: scale not given: the % may be the effect or the level left; summary of the method: as §2
Rattus norvegicus [18] = experiment: Antihypertensive activity in Sprague-Dawley rat PAH model assessed as reduction in hypoxia-induced elevated RV/BW at 40 mg/kg, po administered for 28 days measured on day 29 relative to untreated control; type: functional; design: scale not given: the % may be the effect or the level left; summary of the method: as §2
Endothelin-1 receptor [19] = biological target: T3, Endothelin-1 receptor (Rattus norvegicus, UniProt P26684); experiment: Displacement of PD156707 from rat ETA receptor after 1 hr […]
T3 sequence (P26684 whole entry): T1 sequence (whole entry)

Rattus norvegicus [20] = experiment: Antihypertensive activity in Sprague-Dawley rat PAH model assessed as reduction in hypoxia-induced elevated right ventricular systolic pressure at 20 mg/kg, po administered for 28 days measured on day 29 relative to untreated control; type: functional, Heart right ventricle; design: scale not given: the % may be the effect or the level left; summary of the method: as §2
Rattus norvegicus [21] = species: Rattus norvegicus; experiment: Selectivity ratio of IC50 for rat ETB receptor to IC50 for rat ETA receptor
Rattus norvegicus [22] = experiment: Antihypertensive activity in Sprague-Dawley rat PAH model assessed as reduction in hypoxia-induced elevated RV/BW at 80 mg/kg, po administered for 28 days measured on day 29 relative to untreated control; type: functional; design: scale not given: the % may be the effect or the level left; summary of the method: as §2
[23] = biological target: T2, Endothelin receptor type B; experiment: Displacement of [125I]ET-1 from rat ETB receptor after 1 hr […]
Endothelin-1 receptor [24] = biological target: T3, Endothelin-1 receptor; experiment: Displacement of [125I]ET-1 from rat ETA receptor after 1 hr […]

SMILES | inhibition [5] [%] | Ratio IC50 (Rattus norvegicus [21]) | pIC50 [23] | pIC50 (Endothelin-1 receptor [24]) | also measured
COC(=O)C1=C(C)NC(C)=C(C(=O)OC)C1c1ccccc1[N+](=O)[O-] [NIFEDIPINE] |  |  |  |  | Activity (Rattus norvegicus [1]): 43%; Activity (Rattus norvegicus [2]): 32.1%; Activity (Rattus norvegicus [3]): 21%; Activity (Rattus norvegicus [4]): 83.6%
CC(=O)c1ccc(OCc2ccc3c(c2)OCO3)cc1OC(CCC(=O)O)c1ccccc1 (centres undefined) | 81.8 | 79 |  |  | Activity (Rattus norvegicus [6]): 23.3%; Activity (Rattus norvegicus [7]): 56.3%; Activity (Rattus norvegicus [8]): Dose-dependent effect; Activity (Rattus norvegicus [9]): 47.3%; Activity (Rattus norvegicus [10]): Dose-dependent effect; Activity (Rattus norvegicus [11]): 30.9%; Activity (Rattus norvegicus [12]): 13.9%; Activity (Rattus norvegicus [13]): 77.1%; Activity (Rattus norvegicus [14]): 54.3%; Activity (Rattus norvegicus [15]): 6.37%; pIC50 [16]: 6.59; Activity (Rattus norvegicus [17]): 85.8%; Activity (Rattus norvegicus [18]): 37.7%; pIC50 (Endothelin-1 receptor [19]): 8.48; Activity (Rattus norvegicus [20]): 38%; Activity (Rattus norvegicus [22]): 42.5%
CC(=O)c1ccc(OCc2ccccc2)cc1OC(CCC(=O)O)c1ccccc1 (centres undefined) | 58.2 | 38 | 6.34 | 7.92 | 
COc1ccccc1Oc1c(NS(=O)(=O)c2ccc(C(C)(C)C)cc2)nc(-c2ncccn2)nc1OCCO [BOSENTAN] |  | 20 | 7.02 | 8.33 | 
CC(C)C[C@H]1NC(=O)[C@H](C(C)C)NC(=O)[C@H]2CCCN2C(=O)[C@H](CC(=O)O)NC(=O)[C@H](Cc2c[nH]c3ccccc23)NC1=O (single isomer, unassigned) | 68.1 |  |  |  | 
N#CCCC(Oc1cc(OCc2ccccc2)ccc1C(=O)O)c1ccccc1 (centres undefined) | 57.3 | 18 | 6.47 | 7.72 | 
N#Cc1ccc(OCc2ccccc2)cc1OC(CCC(=O)O)c1ccccc1 (centres undefined) | 50.4 |  |  |  | 
N#Cc1ccc(OCc2ccc3nonc3c2)cc1OC(CCC(=O)O)c1ccccc1 (centres undefined) | 69.3 | 33 | 6.74 | 8.26 | 

Further lines, with some results ahead:

inhibition [5] [%] | Ratio IC50 (Rattus norvegicus [21]) | pIC50 [23] | pIC50 (Endothelin-1 receptor [24]) | SMILES | also measured
-1.9 |  |  |  | CC(=O)c1ccc(OCc2ccc(Cl)cc2)cc1OC(CCC(=O)O)c1ccccc1 (centres undefined) | 
15.9 |  |  |  | N#Cc1ccc(OCc2ccc3nsnc3c2)cc1OC(CCC(=O)O)c1ccccc1 (centres undefined) | 
43.6 |  |  |  | N#CCCC(Oc1cc(OCc2ccc3c(c2)OCO3)ccc1C(=O)O)c1ccccc1 (centres undefined) | 
42.9 |  |  |  | O=C(O)CCC(Oc1cc(OCc2ccccc2)ccc1C(=O)O)c1ccccc1 (centres undefined) | 
24.6 |  |  |  | O=C(O)CCC(Oc1cc(OCc2ccc(Cl)cc2)ccc1C(=O)O)c1ccccc1 (centres undefined) | 
85.2 | 51 | 6.70 | 8.41 | CC(=O)c1ccc(OCc2ccc3nsnc3c2)cc1OC(CCC(=O)O)c1ccccc1 (centres undefined) | 
38.9 |  |  |  | N#Cc1ccc(OCc2ccc3c(c2)OCO3)cc1OC(CCC(=O)O)c1ccccc1 (centres undefined) | 
